Columns and labels:
[1] = biological target: Telomerase reverse transcriptase (Homo sapiens, UniProt O14746); assay: Inhibition of telomerase in human HepG2 cells after 24 hrs by TRAP-PCR-ELISA assay; type: cell-based
Outline: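 Cells in serum/penicillin/streptomycin medium (37 °C, 5% CO₂) were seeded at 5×10⁴ per T25 flask and allowed to adhere. After 24 h treatment, cells were lysed in RIPA buffer on ice for 30 min and spun at 12,000 g for 20 min at 4 °C. For the kit-based TRAP-PCR-ELISA, PCR ran 94 °C 120 s, then 35 cycles of 94/50/72 °C. Product was hybridised to a DIG probe, captured via biotin-streptavidin, detected with peroxidase anti-DIG, and read at 490 nm.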

BGC-823 = assay: Antiproliferative activity against human BGC823 cells after 48 hrs by MTT method; type: functional, cell-based; conditions: BGC-823, 48 h
Outline: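 MTT assay. Cells were seeded at 10⁴ per well and held 24 h at 37 °C with 5% CO₂. […] After 48 h, 5 mg/mL MTT in PBS was added for 4 h. Formazan was dissolved in DMSO and absorbance read at 490 nm.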

HeLa = assay: Antiproliferative activity against human HeLa cells after 48 hrs by MTT method; type: functional, cell-based
[2] = Antiproliferative activity against human SW1116 cells after 48 hrs by MTT method; type: functional, cell-based; conditions: SW 1116, 48 h
HepG2 = assay: Antiproliferative activity against human HepG2 cells after 48 hrs by MTT method; type: functional, cell-based; conditions: HepG2, 48 h

Sequence of Telomerase reverse transcriptase (O14746 whole entry): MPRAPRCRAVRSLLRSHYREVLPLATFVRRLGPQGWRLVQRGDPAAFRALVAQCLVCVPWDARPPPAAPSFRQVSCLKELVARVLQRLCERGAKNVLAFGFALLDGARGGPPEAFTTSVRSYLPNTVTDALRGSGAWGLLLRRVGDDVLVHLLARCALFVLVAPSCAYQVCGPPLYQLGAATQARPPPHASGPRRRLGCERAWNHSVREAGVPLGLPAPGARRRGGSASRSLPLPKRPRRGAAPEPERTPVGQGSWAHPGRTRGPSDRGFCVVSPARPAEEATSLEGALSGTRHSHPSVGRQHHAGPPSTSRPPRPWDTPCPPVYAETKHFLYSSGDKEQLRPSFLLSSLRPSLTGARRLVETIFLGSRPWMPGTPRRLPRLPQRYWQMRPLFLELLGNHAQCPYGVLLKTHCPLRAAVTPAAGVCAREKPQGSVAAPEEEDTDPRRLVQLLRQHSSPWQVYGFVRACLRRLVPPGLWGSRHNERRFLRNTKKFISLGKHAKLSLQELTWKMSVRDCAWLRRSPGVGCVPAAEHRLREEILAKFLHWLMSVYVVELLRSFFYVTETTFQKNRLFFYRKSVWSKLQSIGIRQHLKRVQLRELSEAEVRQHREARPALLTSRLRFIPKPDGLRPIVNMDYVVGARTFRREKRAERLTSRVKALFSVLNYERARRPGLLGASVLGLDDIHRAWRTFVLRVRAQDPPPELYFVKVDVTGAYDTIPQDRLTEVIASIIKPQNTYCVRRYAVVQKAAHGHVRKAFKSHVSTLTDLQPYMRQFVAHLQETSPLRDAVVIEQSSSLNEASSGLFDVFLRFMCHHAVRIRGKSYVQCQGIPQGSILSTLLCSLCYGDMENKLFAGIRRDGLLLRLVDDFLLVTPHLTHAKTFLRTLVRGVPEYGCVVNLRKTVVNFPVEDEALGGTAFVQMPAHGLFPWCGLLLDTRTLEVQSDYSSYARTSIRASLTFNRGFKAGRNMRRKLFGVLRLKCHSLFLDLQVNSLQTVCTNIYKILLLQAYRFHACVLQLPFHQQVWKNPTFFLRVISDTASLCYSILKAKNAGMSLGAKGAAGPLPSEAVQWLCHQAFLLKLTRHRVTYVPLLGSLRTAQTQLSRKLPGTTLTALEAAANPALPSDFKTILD

| Compound | IC50 [1] [µM] | IC50 (BGC-823) [µM] | IC50 (HeLa) [µM] | IC50 [2] [µM] | IC50 (HepG2) [µM] |
| --- | --- | --- | --- | --- | --- |
| Fc1ccccc1CSc1nnc(-c2cnccn2)n1-c1ccccc1 | 17.6 | > 50 | 44.1 | 18.8 | 19.3 |
| Clc1ccccc1CSc1nnc(-c2cnccn2)o1 | – | 27.7 | 23 | 15.1 | 12.3 |
| Brc1cccc(CSc2nnc(-c3cnccn3)n2-c2ccccc2)c1 | – | 18.3 | 9.58 | 5.03 | 10.6 |
| Brc1ccccc1CSc1nnc(-c2cnccn2)o1 | 3.55 | 17.6 | 8.89 | 2.46 | 4.22 |
| Brc1ccc(CSc2nnc(-c3cnccn3)o2)cc1 | – | 25.7 | 21.6 | 14.4 | 13.2 |
| Fc1ccc(CSc2nnc(-c3cnccn3)n2-c2ccccc2)cc1 | 15 | 27.2 | 7.3 | 4.12 | 10.1 |
| Clc1ccccc1CSc1nnc(-c2cnccn2)n1-c1ccccc1 | – | 34.7 | > 50 | 18.1 | 18.8 |
| Clc1cccc(CSc2nnc(-c3cnccn3)s2)c1 | 3.12 | 14.7 | 29.7 | 12.1 | 7.03 |
| Fc1ccccc1CSc1nnc(-c2cnccn2)o1 | – | 18.2 | 25.3 | 16.8 | 12.5 |
| Clc1cccc(CSc2nnc(-c3cnccn3)o2)c1 | 6.38 | 15.8 | 14.6 | 7.88 | 7.5 |
| Brc1cccc(CSc2nnc(-c3cnccn3)o2)c1 | 3.59 | 11.5 | 30.3 | 5.06 | 5.79 |
| Fc1cccc(F)c1CSc1nnc(-c2cnccn2)o1 | – | > 50 | > 50 | 23.8 | 17.1 |
| c1ccc(CSc2nnc(-c3cnccn3)o2)cc1 | – | 25 | 21.1 | 34 | 11.2 |
| c1ccc(CSc2nnc(-c3cnccn3)s2)cc1 | – | 21.2 | 34.4 | 7.88 | 11.3 |
| Brc1cccc(CSc2nnc(-c3cnccn3)s2)c1 | 1.54 | 16.7 | 5.43 | 5.26 | 1.79 |
| Fc1ccc(CSc2nnc(-c3cnccn3)o2)cc1 | 17.1 | > 50 | 41.6 | 22.7 | 16.5 |
| Clc1ccc(CSc2nnc(-c3cnccn3)s2)cc1 | 7.88 | 13.4 | 18.9 | 4.77 | 6.23 |

— ChEMBL document CHEMBL2157889, “Design, synthesis and biological evaluation of heterocyclic azoles derivatives containing pyrazine moiety as potential telomerase inhibitors” (Bioorg Med Chem, 2012)
